According to ChEMBL document CHEMBL1132207, “Homology modeling of gelatinase catalytic domains and docking simulations of novel sulfonamide inhibitors” (J Med Chem, 1999):
pIC50: −log10 of the molar value.

Key:
[1] = biological target: Matrix metalloproteinase-9 (Homo sapiens, UniProt P14780); test: Inhibitory activity against Matrix metalloprotease-9 (concentration required for 50% inhibition of enzyme activity)
Outline: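 Substrate added from a 1 mM DMSO stock, reaction 60 min, stopped with 3% acetic acid. Fluorescence read at ex 320/em 405 nm. Mean of two assays; IC50 taken as 50% inhibition.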

[2] = biological target: 72 kDa type IV collagenase (Homo sapiens, UniProt P08253)
72 kDa type IV collagenase, sequence (P08253 whole entry): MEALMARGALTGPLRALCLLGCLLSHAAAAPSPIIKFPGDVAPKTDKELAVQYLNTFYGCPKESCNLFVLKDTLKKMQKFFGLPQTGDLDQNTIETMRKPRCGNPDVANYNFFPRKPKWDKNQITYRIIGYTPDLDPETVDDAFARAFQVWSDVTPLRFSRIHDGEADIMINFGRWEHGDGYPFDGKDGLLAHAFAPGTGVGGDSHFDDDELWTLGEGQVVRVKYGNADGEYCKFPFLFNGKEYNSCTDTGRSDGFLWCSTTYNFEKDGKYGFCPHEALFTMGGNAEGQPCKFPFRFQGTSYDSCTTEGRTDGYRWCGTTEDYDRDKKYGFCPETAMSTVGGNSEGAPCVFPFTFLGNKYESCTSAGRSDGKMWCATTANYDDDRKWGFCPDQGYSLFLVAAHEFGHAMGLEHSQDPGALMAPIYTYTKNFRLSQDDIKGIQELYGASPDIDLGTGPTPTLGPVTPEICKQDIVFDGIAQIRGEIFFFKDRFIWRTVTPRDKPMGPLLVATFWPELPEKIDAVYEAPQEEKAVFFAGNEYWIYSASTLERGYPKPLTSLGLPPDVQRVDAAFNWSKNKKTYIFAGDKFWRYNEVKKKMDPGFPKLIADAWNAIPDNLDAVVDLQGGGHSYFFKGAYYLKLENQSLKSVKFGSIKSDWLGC

Matrix metalloproteinase-9, sequence (P14780 whole entry): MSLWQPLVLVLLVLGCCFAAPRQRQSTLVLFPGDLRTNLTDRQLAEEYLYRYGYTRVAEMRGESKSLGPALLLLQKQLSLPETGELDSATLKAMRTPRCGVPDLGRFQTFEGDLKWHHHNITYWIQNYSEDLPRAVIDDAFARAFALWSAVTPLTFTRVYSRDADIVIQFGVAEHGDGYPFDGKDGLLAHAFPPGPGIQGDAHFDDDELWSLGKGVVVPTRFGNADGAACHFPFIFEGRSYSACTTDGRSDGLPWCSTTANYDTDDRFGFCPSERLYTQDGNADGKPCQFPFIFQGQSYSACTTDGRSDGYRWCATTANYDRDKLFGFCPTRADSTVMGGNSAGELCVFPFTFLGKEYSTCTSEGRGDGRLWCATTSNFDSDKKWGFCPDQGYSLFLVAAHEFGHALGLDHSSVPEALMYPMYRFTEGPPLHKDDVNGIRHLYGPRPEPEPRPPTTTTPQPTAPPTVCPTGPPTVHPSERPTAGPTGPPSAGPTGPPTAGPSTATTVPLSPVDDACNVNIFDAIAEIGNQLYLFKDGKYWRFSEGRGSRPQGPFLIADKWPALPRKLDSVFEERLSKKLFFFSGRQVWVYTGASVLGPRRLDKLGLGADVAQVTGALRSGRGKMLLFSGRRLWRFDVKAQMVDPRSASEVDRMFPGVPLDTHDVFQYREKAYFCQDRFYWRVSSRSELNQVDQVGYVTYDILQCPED

Structure (SMILES) | pIC50 [1] | pIC50 [2]
CC(C)[C@@H](NS(=O)(=O)c1ccc(-c2nnn(-c3ccccc3)n2)cc1)C(=O)O | 7.14 | –
COc1ccc(C#Cc2ccc(S(=O)(=O)N[C@H](Cc3c[nH]c4ccccc34)C(=O)O)cc2[N+](=O)[O-])cc1 | 5.72 | 7.48
Cc1ccccc1C#Cc1ccc(S(=O)(=O)N[C@H](Cc2c[nH]c3ccccc23)C(=O)O)s1 | 5.77 | 7.09
O=C(O)[C@@H](Cc1c[nH]c2ccccc12)NS(=O)(=O)c1cccc2ccccc12 | < 4.70 | < 4.70
O=C(N[C@H](Cc1ccccc1)C(=O)O)c1ccc(-c2ccccc2)cc1 | < 4.70 | –
COc1ccc(C#Cc2ccc(S(=O)(=O)N[C@H](Cc3c[nH]c4ccccc34)C(=O)O)cc2)cc1 | 8.09 | 9.19
CCCCOc1ccc(C#Cc2ccc(S(=O)(=O)N[C@@H](C(=O)O)C(C)C)s2)cc1 | 6.68 | 8.33
O=C(O)[C@@H](Cc1c[nH]c2ccccc12)NS(=O)(=O)c1ccc(C#Cc2ccc(Oc3ccccc3)cc2)s1 | 5.64 | –
Cc1ccc(C#Cc2ccc(S(=O)(=O)N[C@H](Cc3c[nH]c4ccccc34)C(=O)O)s2)cc1 [S-3304] | 8.02 | –
CC(C)[C@@H](NS(=O)(=O)c1ccc(C#Cc2ccc(Oc3ccccc3)cc2)s1)C(=O)O | 6.59 | 7.74
CCc1ccc(C#Cc2ccc(S(=O)(=O)N[C@H](Cc3c[nH]c4ccccc34)C(=O)O)s2)cc1 | 8.14 | –
O=C(O)[C@@H](Cc1ccccc1)NS(=O)(=O)c1ccc(Br)cc1 | < 4.70 | 5.15
O=C(O)[C@@H](Cc1ccccc1)NS(=O)(=O)c1ccc(-c2ccccc2)cc1 | 5.57 | –
O=C(O)[C@@H](Cc1ccccc1)NS(=O)(=O)c1ccc(C#Cc2ccccc2)cc1 | 6.47 | 7.70
CC(C)[C@H](C(=O)O)N(C)S(=O)(=O)c1ccc(-c2nnn(-c3ccccc3)n2)cc1 | 6.06 | –
Cc1ccc(C#Cc2ccc(S(=O)(=O)N[C@@H](C(=O)O)C(C)C)s2)cc1 | 7.62 | 8.23
O=C(O)[C@@H](Cc1ccccc1)NS(=O)(=O)c1ccc(-c2ccc(-c3ccccc3)cc2)cc1 | 7.92 | 8.36
CCCCc1ccc(C#Cc2ccc(S(=O)(=O)N[C@@H](C(=O)O)C(C)C)s2)cc1 | 6.68 | 8.27
CCc1ccc(C#Cc2ccc(S(=O)(=O)N[C@@H](C(=O)O)C(C)C)s2)cc1 | 8.36 | 8.32
CCCCOc1ccc(C#Cc2ccc(S(=O)(=O)N[C@H](Cc3c[nH]c4ccccc34)C(=O)O)s2)cc1 | 5.70 | –
CCCCc1ccc(C#Cc2ccc(S(=O)(=O)N[C@H](Cc3c[nH]c4ccccc34)C(=O)O)s2)cc1 | 5.57 | –
O=C(O)[C@@H](Cc1c[nH]c2ccccc12)NS(=O)(=O)c1ccc2ccccc2c1 | < 4.70 | 6.30
